Results: ChEMBL document CHEMBL3871276, “Synthesis, antiamoebic and molecular docking studies of furan-thiazolidinone hybrids” (Eur J Med Chem, 2016)

Experiments:
[1] = test system: Entamoeba histolytica; assay: Antiamoebic activity against Entamoeba histolytica HM-1:IMSS trophozoites after 72 hrs by eosin staining based microdilution method; type: functional
How it was run: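 Trophozoites grown in Diamond TYIS-33 medium. Compounds in DMSO, 1 mg/mL stock, two-fold serial dilutions. 1.7 x 10⁴ organisms/well, plate gassed with nitrogen 10 min, 37 °C for 72 h. Wells washed with 0.9% NaCl, fixed with methanol, stained with 0.5% eosin for 15 min, dye released with 0.1 N NaOH, OD 490 nm. IC50 from linear regression of % inhibition vs log dose. Triplicate wells, repeated thrice.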

[2] = molecular target: T1, Thioredoxin reductase (Entamoeba histolytica, UniProt C4LW95); assay: Inhibition of Entamoeba histolytica thioredoxin reductase
T1 sequence (C4LW95 whole entry): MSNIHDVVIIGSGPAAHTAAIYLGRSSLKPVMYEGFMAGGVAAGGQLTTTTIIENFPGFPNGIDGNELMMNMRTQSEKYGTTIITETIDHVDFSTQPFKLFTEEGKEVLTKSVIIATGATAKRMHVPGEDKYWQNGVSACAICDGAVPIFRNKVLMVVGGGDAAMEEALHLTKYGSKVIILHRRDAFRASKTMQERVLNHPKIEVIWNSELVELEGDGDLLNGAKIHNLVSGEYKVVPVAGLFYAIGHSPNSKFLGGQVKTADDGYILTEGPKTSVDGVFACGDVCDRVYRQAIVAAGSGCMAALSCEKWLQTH

[3] = Inhibition of Entamoeba histolytica O-acetyl-L-serine sulfohydrolase preincubated with enzyme followed by TNB substrate addition measured after 30 mins by UV-Visible spectrophotometric method; conditions: in the assay text read “OAS substrate” for “TNB substrate”
How it was run: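 Recombinant EhOASS (90 μg) in 100 mM HEPES pH 7.0 with […], inhibitor 0.25–500 μM, preincubated 30 min at room temperature. Reaction started with O-acetyl-L-serine. TNB disappearance followed at 412 nm. % decrease in activity taken relative to the uninhibited reaction. IC50 from % inhibition vs log inhibitor concentration.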

[4] = Cytotoxicity against CHO cells assessed as reduction in cell viability after 48 hrs by MTT assay; type: toxicity, cell-based, Cricetulus griseus; conditions: for IC50 at 48 h: Chinese hamster, CHO cells; for Activity: chinese hamster, cho, 48 h
How it was run: (§1)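 Chinese hamster ovary cells in RPMI with 10% FBS and 1% penicillin-streptomycin-neomycin. 5,000 cells/well, in triplicate, exposed to compound or vehicle DMSO at 37 °C, 5% CO2 for 48 h or 72 h. MTT (5 mg/mL in PBS) added for 4 h, formazan dissolved in DMSO, absorbance at 570 nm. Viability expressed as % of DMSO control.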

[5] = Cytotoxicity against CHO cells assessed as reduction in cell viability after 72 hrs by MTT assay; type: toxicity, cell-based, Cricetulus griseus; conditions: for IC50 at 72 h: Chinese hamster, CHO cells; for Activity: chinese hamster, cho, 72 h; how it was run: as §1
[6] = Cytotoxicity against CHO cells assessed as reduction in cell viability at 2.5 to 50 uM after 48 hrs by MTT assay; type: toxicity, cell-based, Cricetulus griseus; conditions: chinese hamster; how it was run: as §1
[7] = Cytotoxicity against CHO cells assessed as reduction in cell viability at 2.5 to 25 uM after 72 hrs by MTT assay; type: toxicity, cell-based, Cricetulus griseus; conditions: chinese hamster; how it was run: as §1
[8] = Cytotoxicity against CHO cells assessed as reduction in cell viability at 100 uM after 48 hrs by MTT assay; type: toxicity, cell-based, Cricetulus griseus; conditions: chinese hamster; how it was run: as §1
[9] = Cytotoxicity against CHO cells assessed as reduction in cell viability at 50 uM after 72 hrs by MTT assay; type: toxicity, cell-based, Cricetulus griseus; conditions: chinese hamster; how it was run: as §1

S=C(NCc1ccco1)Nc1ccccc1
IC50 [1]: 8.22 µM

O=C1/C(=C/c2ccc3c(c2)OCO3)S/C(=N\c2ccccc2)N1Cc1ccco1
IC50 [1]: 2.97 µM | Ki [2]: 27 µM | Ki [3]: 343 µM

CCOc1ccc(/C=C2\S/C(=N\c3ccccc3)N(Cc3ccco3)C2=O)cc1
IC50 [1]: 2.03 µM | Ki [2]: 4.66 µM | Ki [3]: 149 µM

COc1ccc(/C=C2\S/C(=N\c3ccccc3)N(Cc3ccco3)C2=O)cc1OC
IC50 [1]: 0.47 µM | IC50 at 48 h [4]: > 400 µM | Activity [4]: Dose-dependent effect | IC50 at 72 h [5]: > 250 µM | Activity [5]: Dose-dependent effect | Activity [6]: Non-Toxic | Activity [7]: Non-Toxic | Activity [8]: Non-Toxic | Activity [9]: Non-Toxic | Ki [2]: 0.68 µM

O=C(CSc1nc(O)cc(=O)[nH]1)c1c[nH]c2ccccc12
Ki [3]: 25.6 µM

O=C1/C(=C/c2ccccn2)S/C(=N\c2ccccc2)N1Cc1ccco1
IC50 [1]: 0.27 µM | IC50 at 48 h [4]: > 400 µM | Activity [4]: Dose-dependent effect | IC50 at 72 h [5]: > 250 µM | Activity [5]: Dose-dependent effect | Activity [6]: Non-Toxic | Activity [7]: Non-Toxic | Activity [8]: Non-Toxic | Activity [9]: Non-Toxic | Ki [2]: 0.39 µM

Cc1ccc(/C=C2\S/C(=N\c3ccccc3)N(Cc3ccco3)C2=O)cc1
IC50 [1]: 1.48 µM | IC50 at 48 h [4]: 421 µM | Activity [4]: Dose-dependent effect | IC50 at 72 h [5]: 185 µM | Activity [5]: Dose-dependent effect | Activity [6]: Non-Toxic | Activity [7]: Non-Toxic | Ki [2]: 2.82 µM

COc1ccc(/C=C2\S/C(=N\c3ccccc3)N(Cc3ccco3)C2=O)cc1
IC50 [1]: 1.35 µM | IC50 at 48 h [4]: > 400 µM | Activity [4]: Dose-dependent effect | IC50 at 72 h [5]: > 250 µM | Activity [5]: Dose-dependent effect | Activity [6]: Non-Toxic | Activity [7]: Non-Toxic | Ki [2]: 2.07 µM

O=C1CS/C(=N\c2ccccc2)N1Cc1ccco1
IC50 [1]: 3.57 µM | Ki [2]: 337 µM | Ki [3]: 2240 µM

O=C1/C(=C/c2ccccc2)S/C(=N\c2ccccc2)N1Cc1ccco1
IC50 [1]: 2.25 µM | Ki [2]: 10.9 µM | Ki [3]: 58 µM

COc1cc(/C=C2\S/C(=N\c3ccccc3)N(Cc3ccco3)C2=O)cc(OC)c1OC
IC50 [1]: 1.24 µM | IC50 at 48 h [4]: > 400 µM | Activity [4]: Dose-dependent effect | IC50 at 72 h [5]: > 250 µM | Activity [5]: Dose-dependent effect | Activity [6]: Non-Toxic | Activity [7]: Non-Toxic | Ki [2]: 1.05 µM

O=C1/C(=C/c2ccc([N+](=O)[O-])cc2)S/C(=N\c2ccccc2)N1Cc1ccco1
IC50 [1]: 2.87 µM | Ki [2]: 16.1 µM | Ki [3]: 98.6 µM

CC(C)Oc1ccc(/C=C2\S/C(=N\c3ccccc3)N(Cc3ccco3)C2=O)cc1
IC50 [1]: 2.2 µM | Ki [2]: 5.68 µM | Ki [3]: 54.8 µM

COc1ccc(OC)c(/C=C2\S/C(=N\c3ccccc3)N(Cc3ccco3)C2=O)c1
IC50 [1]: 0.67 µM | IC50 at 48 h [4]: > 400 µM | Activity [4]: Dose-dependent effect | IC50 at 72 h [5]: > 250 µM | Activity [5]: Dose-dependent effect | Activity [6]: Non-Toxic | Activity [7]: Non-Toxic | Activity [8]: Non-Toxic | Activity [9]: Non-Toxic | Ki [2]: 0.69 µM

O=C1/C(=C/c2ccc(Cl)cc2)S/C(=N\c2ccccc2)N1Cc1ccco1
IC50 [1]: 2.33 µM | Ki [2]: 6.23 µM | Ki [3]: 84.3 µM

O=C1/C(=C/c2ccc(O)cc2)S/C(=N\c2ccccc2)N1Cc1ccco1
IC50 [1]: 1.04 µM | IC50 at 48 h [4]: 400 µM | Activity [4]: Dose-dependent effect | IC50 at 72 h [5]: > 250 µM | Activity [5]: Dose-dependent effect | Activity [6]: Non-Toxic | Activity [7]: Non-Toxic | Ki [2]: 0.73 µM

O=C1/C(=C/c2cccc([N+](=O)[O-])c2)S/C(=N\c2ccccc2)N1Cc1ccco1
IC50 [1]: 1.95 µM | Ki [2]: 3.56 µM | Ki [3]: 46.8 µM

O=C1/C(=C/c2cccc(Cl)c2)S/C(=N\c2ccccc2)N1Cc1ccco1
IC50 [1]: 1.95 µM | Ki [2]: 3.16 µM | Ki [3]: 45.8 µM

Cc1ncc([N+](=O)[O-])n1CCn1cc(-c2ccccn2)nn1
Ki [2]: 2.88 µM

Cc1ncc([N+](=O)[O-])n1CCO [METRONIDAZOLE]
IC50 at 48 h [4]: > 400 µM | IC50 at 72 h [5]: 280 µM | Activity [6]: Non-Toxic | Activity [7]: Non-Toxic | Ki [2]: 3.3 µM | Ki [3]: 42.6 µM
